The test system of one series is Rattus norvegicus. Description: Dose normalized AUC in Sprague-Dawley rat at 3 mg/kg, po. The settings on record: in vivo. It is filed as ADME, organism-based. An outline of the steps: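 Catheterized female Sprague-Dawley rats received a single oral dose of 3 mg/kg as a suspension in CMC:water:Tween 80 (0.5:99:0.5). This followed a 48 h wash-out after iv dosing in the same animals.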

Series [1] can be described thus: Clearance in Sprague-Dawley rat at 1 mg/kg, iv. The format is ADME, organism-based. Particulars: in vivo. The method, boiled down:
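Female Sprague-Dawley rats with femoral artery and vein catheters received a single iv dose of 1 mg/kg in NMP:PEG200 (30:70). Clearance is the mean ± SD of four animals.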

The nature of series [2]: Drug level in blood of FVB mouse chamber implant model at 30 mg/kg, po bid for 4 days measured at 16 hrs on day 4. Particulars: read-out: Drug uptake.
A short description of series [3]: Drug level in blood of FVB mouse chamber implant model at 30 mg/kg, po bid for 4 days measured at 2 hrs on day 4. The settings on record: read-out: Drug uptake.
A short description of series [4]: Drug level in blood of methylated BSA and complete Freund's adjuvant sensitized Lewis rat antigen-induced arthritis model at 30 mg/kg, po bid for 7 days and measured 2 hrs post dose. It is filed as ADME, organism-based. The settings on record: read-out: Drug uptake. The method, boiled down:
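Lewis rat AIA model, 30 mg/kg po bid. Blood concentration was measured on day 7 at 2 h post dose. Values are the mean of n = 5.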

As to `CCc1nn2c(C)cc(C)nc2c1Cc1ccc(CCCN2CCN(C(C)C)CC2)cc1`, the AUC/dose with Rattus norvegicus was 1.1 µmol·h/L. For the same molecule, the clearance (commonly the volume of plasma or blood freed of the substance per unit of time) in series [1] came out at 29 mL/min/kg.
As for `CCc1nn2c(C)cc(C)nc2c1Cc1ccc(CCC(=O)N2CCNCC2)cc1`, in the series with Rattus norvegicus, the AUC/dose worked out at 1.2 µmol·h/L. This molecule showed a clearance in series [1] of 28 mL/min/kg.
Take `CCc1nn2c(C)cc(C)nc2c1Cc1ccc(CCC(O)C2CCNCC2)cc1` (centres undefined): the AUC/dose with Rattus norvegicus came to 0.49 µmol·h/L. Also, the clearance in series [1] came out at 31 mL/min/kg.
For the molecule `CCc1nn2c(C)cc(C)nc2c1Cc1ccc(-c2nnc(C3CCNCC3)o2)cc1`, the concentration at 16 h in series [2] is 0.09 µM. Besides, the AUC/dose with Rattus norvegicus stood at 6.7 µmol·h/L. Moreover, the concentration at 2 h in series [3] was found to be 9.03 µM. The same molecule gave a clearance in series [1] of 6 mL/min/kg.
On to `CCc1nn2c(C)cc(C)nc2c1Cc1ccc(/C=C/CN2CCN(C(C)C)CC2)cc1`, for which, in the series with Rattus norvegicus, the AUC/dose was determined as 3.2 µmol·h/L. This molecule also yielded a clearance in series [1] of 12 mL/min/kg.
Consider `CCc1nn2c(C)cc(C)nc2c1Cc1ccc(/C=C/CN2CCN(C[C@@H](O)CO)CC2)cc1`, for which the AUC/dose in the series with Rattus norvegicus was found to be 5.1 µmol·h/L. This molecule yielded a clearance in series [1] of 11 mL/min/kg.
Turning to `CCc1nn2c(C)cc(C)nc2c1Cc1ccc(/C=C/CN2CCNC(=O)C2)cc1`, the AUC/dose in the series on Rattus norvegicus turned out to be 13.6 µmol·h/L. The molecule further returned a clearance in series [1] of 4 mL/min/kg. The concentration at 2 h in series [4] came to 23 µM.
Consider `CCc1nn2c(C)cc(C)nc2c1Cc1ccc(CCCC2(O)CCNCC2)cc1`, for which the AUC/dose in the series on Rattus norvegicus stood at 0.53 µmol·h/L. This molecule displayed a clearance in series [1] of 49 mL/min/kg.

Values taken from ChEMBL document CHEMBL4177561, “Development of Selective, Orally Active GPR4 Antagonists with Modulatory Effects on Nociception, Inflammation, and Angiogenesis” (J Med Chem, 2017).
